Numbered stars: 1 amine (or outer) side, 2 acyl side, 3 side chain; on linkers, the order of the positions; unused ones are H or OH. Square brackets hold non-standard residues; d marks the D form. Peptide text beside a SMILES is read from it. * marks the point of attachment. Hydrocinnamoyl = O=C(CCc1ccccc1)*; Butanoyl(2-Et) = CCC(CC)C(=O)*; Tle = CC(C)(C)[C@H](N)C(=O)O; Pip = O=C(O)[C@@H]1CCCCN1; NH(3-pentyl) = CCC(CC)N*; Pyrrolidide = C1CCN(*)C1; CO = O=C([*:1])[*:2]; X2 = CCC(CC)CC(=O)*; X3 = CCC(CC)OC(=O)*; X1 = CCCC(CCC)N*; NHiPr = CC(C)N*
These compounds were tested against T1, Ribonucleoside-diphosphate reductase large subunit (Herpes simplex virus (type 1 / strain 17), UniProt P08543) (assay: Inhibitory activity against Herpes simplex virus (HSV) ribonucleotide reductase (RR)).
T1 sequence (P08543 whole entry): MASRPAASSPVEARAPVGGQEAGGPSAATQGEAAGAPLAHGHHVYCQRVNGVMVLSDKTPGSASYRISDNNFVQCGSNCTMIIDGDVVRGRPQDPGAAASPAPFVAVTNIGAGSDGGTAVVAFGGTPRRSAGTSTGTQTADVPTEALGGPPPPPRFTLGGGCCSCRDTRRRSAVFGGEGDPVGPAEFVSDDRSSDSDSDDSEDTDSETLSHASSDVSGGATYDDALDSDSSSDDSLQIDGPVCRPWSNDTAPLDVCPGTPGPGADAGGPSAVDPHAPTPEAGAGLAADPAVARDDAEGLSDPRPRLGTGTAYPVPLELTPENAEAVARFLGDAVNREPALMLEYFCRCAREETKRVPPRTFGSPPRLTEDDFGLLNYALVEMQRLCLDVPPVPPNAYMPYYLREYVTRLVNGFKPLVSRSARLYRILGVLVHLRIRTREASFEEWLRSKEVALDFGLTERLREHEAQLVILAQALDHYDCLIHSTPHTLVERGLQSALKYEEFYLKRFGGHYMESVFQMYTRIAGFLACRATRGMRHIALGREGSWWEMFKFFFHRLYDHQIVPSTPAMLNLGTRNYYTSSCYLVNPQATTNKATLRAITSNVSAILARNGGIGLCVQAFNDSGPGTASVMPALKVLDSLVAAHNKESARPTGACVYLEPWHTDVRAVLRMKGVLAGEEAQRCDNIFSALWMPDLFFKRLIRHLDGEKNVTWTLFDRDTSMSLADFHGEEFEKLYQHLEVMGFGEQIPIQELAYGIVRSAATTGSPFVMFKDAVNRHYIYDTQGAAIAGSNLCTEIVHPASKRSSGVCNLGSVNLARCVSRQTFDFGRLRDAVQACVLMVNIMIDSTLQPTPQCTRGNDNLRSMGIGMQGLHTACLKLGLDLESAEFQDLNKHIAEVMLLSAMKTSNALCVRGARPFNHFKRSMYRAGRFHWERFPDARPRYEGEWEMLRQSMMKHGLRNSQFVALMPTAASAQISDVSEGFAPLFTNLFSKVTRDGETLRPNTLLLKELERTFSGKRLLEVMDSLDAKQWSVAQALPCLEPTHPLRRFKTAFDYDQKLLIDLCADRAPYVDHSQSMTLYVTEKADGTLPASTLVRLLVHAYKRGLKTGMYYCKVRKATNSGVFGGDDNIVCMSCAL
Outline: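 Radioligand binding assay for HSV ribonucleotide reductase subunit association, run per a previously published protocol. IC50 taken as the mean of at least four separate determinations, with standard deviation reported.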

Row | SMILES | IC50
1 | CCC(CC)OC(=O)N[C@H](C(=O)N[C@@H](CC(=O)N1CCCC1)C(=O)N[C@@H](CC(=O)O)C(=O)N[C@@H](CC(C)C)C(=O)O)C(C)(C)C (X3-[Tle]D(Pyrrolidide)DL-OH) | 635 nM
2 | CCC(CC)NC(=O)N[C@@H](C)C(=O)N[C@@H](CC(=O)N1CCCC1)C(=O)N[C@@H](CC(=O)O)C(=O)N[C@@H](CC(C)C)C(=O)O ({NH(3-pentyl)-CO}-AD(Pyrrolidide)DL-OH) | 41000 nM
3 | CCC(CC)NC(=O)N[C@H](C(=O)N[C@@H](CC(=O)N1CCCC1)C(=O)N[C@@H](CC(=O)O)C(=O)N[C@@H](CC(C)C)C(=O)O)C(C)C ({NH(3-pentyl)-CO}-VD(Pyrrolidide)DL-OH) | 15 nM
4 | CC(C)C[C@H](NC(=O)[C@H](CC(=O)O)NC(=O)[C@H](CC(=O)N1CCCC1)NC(=O)[C@@H](NC(=O)[C@@H](NC(=O)CCc1ccccc1)C(C)C)C(C)C)C(=O)O (Hydrocinnamoyl-VVD(Pyrrolidide)DL-OH) | 24 nM
5 | CCC(CC)NC(=O)N[C@H](C(=O)N1CCC[C@H]1C(=O)N[C@@H](CC(=O)O)C(=O)N[C@@H](CC(C)C)C(=O)O)C(C)(C)C ({NH(3-pentyl)-CO}-[Tle]PDL-OH) | 100000 nM
6 | CCC(CC)C(=O)N[C@H](C(=O)N[C@@H](CC(=O)N1CCCC1)C(=O)N[C@@H](CC(=O)O)C(=O)N[C@@H](CC(C)C)C(=O)O)C(C)C ({Butanoyl(2-Et)}-VD(Pyrrolidide)DL-OH) | 860 nM
7 | CCC(CC)NC(=O)N[C@H](C(=O)N1CCCC(C(=O)N2CCCC2)C1C(=O)N[C@@H](CC(=O)O)C(=O)N[C@@H](CC(C)C)C(=O)O)C(C)(C)C (stereo in doubt; 17) | 3000 nM
8 | CCC(CC)NC(=O)NC1CCCN([C@@H](CC(=O)N2CCCC2)C(=O)N[C@@H](CC(=O)O)C(=O)N[C@@H](CC(C)C)C(=O)O)C1=O (stereo partly drawn) | 240 nM
9 | CC(=O)N[C@H](C(=O)N[C@H](C(=O)N[C@@H](CC(=O)N1CCCC1)C(=O)N[C@@H](CC(=O)O)C(=O)N[C@@H](CC(C)C)C(=O)O)C(C)C)C(C)C (Ac-VVD(Pyrrolidide)DL-OH) | 880 nM
10 | CCC(CC)NC(=O)N[C@H](C(=O)N1CCCC(C(=O)N2CCCC2)C1C(=O)N[C@@H](CC(=O)O)C(=O)N[C@@H](CC(C)C)C(=O)O)C(C)(C)C (stereo in doubt; 16) | 32 nM
11 | CCC(CC)NC(=O)N[C@H](C(=O)N[C@@H](CC(=O)NC)C(=O)N[C@@H](CC(=O)O)C(=O)N[C@@H](CC(C)C)C(=O)O)C(C)(C)C ({NH(3-pentyl)-CO}-[Tle]D(NHMe)DL-OH) | 35 nM
12 | CCC(CC)CC(=O)N[C@H](C(=O)N[C@@H](CC(=O)N1CCCC1)C(=O)N[C@@H](CC(=O)O)C(=O)N[C@@H](CC(C)C)C(=O)O)C(C)(C)C (X2-[Tle]D(Pyrrolidide)DL-OH) | 140 nM
13 | CNC(=O)N[C@H](C(=O)N[C@@H](CC(=O)N1CCCC1)C(=O)N[C@@H](CC(=O)O)C(=O)N[C@@H](CC(C)C)C(=O)O)C(C)C ({NHMe-CO}-VD(Pyrrolidide)DL-OH) | 42000 nM
14 | CCC(CC)NC(=O)NC1CCN([C@@H](CC(=O)N2CCCC2)C(=O)N[C@@H](CC(=O)O)C(=O)N[C@@H](CC(C)C)C(=O)O)C1=O (stereo partly drawn) | 800 nM
15 | CCC(CC)NC(=O)C[C@H](C(=O)N[C@@H](CC(=O)N1CCCC1)C(=O)N[C@@H](CC(=O)O)C(=O)N[C@@H](CC(C)C)C(=O)O)C(C)(C)C | 5 nM
16 | CCCC(CCC)NC(=O)N[C@H](C(=O)N[C@@H](CC(=O)N1CCCC1)C(=O)N[C@@H](CC(=O)O)C(=O)N[C@@H](CC(C)C)C(=O)O)C(C)C ({X1-CO}-VD(Pyrrolidide)DL-OH) | 7 nM
17 | CCC(CC)NC(=O)N[C@H](C(=O)N[C@@H](C)C(=O)N[C@@H](CC(=O)O)C(=O)N[C@@H](CC(C)C)C(=O)O)C(C)(C)C ({NH(3-pentyl)-CO}-[Tle]ADL-OH) | 110000 nM
18 | CCC(CC)NC(=O)N[C@H](C(=O)N1CCCC[C@H]1C(=O)N[C@@H](CC(=O)O)C(=O)N[C@@H](CC(C)C)C(=O)O)C(C)(C)C ({NH(3-pentyl)-CO}-[Tle][Pip]DL-OH) | 750000 nM
19 | CCC(CC)NC(=O)N[C@H](C(=O)N1CCCC(C(=O)NC)C1C(=O)N[C@@H](CC(=O)O)C(=O)N[C@@H](CC(C)C)C(=O)O)C(C)(C)C (stereo partly drawn) | 10 nM
20 | CCC(CC)NC(=O)N[C@H](C(=O)N1CCC(C(=O)N2CCCC2)[C@H]1C(=O)N[C@@H](CC(=O)O)C(=O)N[C@@H](CC(C)C)C(=O)O)C(C)(C)C (stereo partly drawn) | 108 nM
21 | CC(C)C[C@H](NC(=O)[C@H](CC(=O)O)NC(=O)[C@H](CC(=O)N1CCCC1)NC(=O)[C@@H](NC(=O)NC(C)C)C(C)C)C(=O)O ({NHiPr-CO}-VD(Pyrrolidide)DL-OH) | 435 nM
22 | CCC(CC)NC(=O)N[C@H](C(=O)N[C@@H](CC(=O)N1CCCC1)C(=O)N[C@@H](CC(=O)O)C(=O)N[C@@H](CC(C)C)C(=O)O)C(C)(C)C ({NH(3-pentyl)-CO}-[Tle]D(Pyrrolidide)DL-OH) | 3 nM
23 | CCC(CC)NC(=O)NCC(=O)N[C@@H](CC(=O)N1CCCC1)C(=O)N[C@@H](CC(=O)O)C(=O)N[C@@H](CC(C)C)C(=O)O ({NH(3-pentyl)-CO}-GD(Pyrrolidide)DL-OH) | 670 nM

Reference: ChEMBL document CHEMBL1129325, “Ureido-based peptidomimetic inhibitor of herpes simplex virus ribonucleotide reductase: an investigation of inhibitor bioactive conformation” (J Med Chem, 1996)
